Activity calls are given as the source filed them. No cut-off for these calls is given here.
How the values were obtained:
[1] = molecular target: T1, Mitogen-activated protein kinase kinase kinase 12 (Homo sapiens) (UniProt Q12852); test: Inhibition of Flag DLK (unknown origin) transfected in HEK293 cells assessed as reduction of phosphorylation of MKK7 at 0.1 to 10 uM incubated for 5 hrs measured by Western blot analysis; format: cell-based
T1 sequence (whole entry): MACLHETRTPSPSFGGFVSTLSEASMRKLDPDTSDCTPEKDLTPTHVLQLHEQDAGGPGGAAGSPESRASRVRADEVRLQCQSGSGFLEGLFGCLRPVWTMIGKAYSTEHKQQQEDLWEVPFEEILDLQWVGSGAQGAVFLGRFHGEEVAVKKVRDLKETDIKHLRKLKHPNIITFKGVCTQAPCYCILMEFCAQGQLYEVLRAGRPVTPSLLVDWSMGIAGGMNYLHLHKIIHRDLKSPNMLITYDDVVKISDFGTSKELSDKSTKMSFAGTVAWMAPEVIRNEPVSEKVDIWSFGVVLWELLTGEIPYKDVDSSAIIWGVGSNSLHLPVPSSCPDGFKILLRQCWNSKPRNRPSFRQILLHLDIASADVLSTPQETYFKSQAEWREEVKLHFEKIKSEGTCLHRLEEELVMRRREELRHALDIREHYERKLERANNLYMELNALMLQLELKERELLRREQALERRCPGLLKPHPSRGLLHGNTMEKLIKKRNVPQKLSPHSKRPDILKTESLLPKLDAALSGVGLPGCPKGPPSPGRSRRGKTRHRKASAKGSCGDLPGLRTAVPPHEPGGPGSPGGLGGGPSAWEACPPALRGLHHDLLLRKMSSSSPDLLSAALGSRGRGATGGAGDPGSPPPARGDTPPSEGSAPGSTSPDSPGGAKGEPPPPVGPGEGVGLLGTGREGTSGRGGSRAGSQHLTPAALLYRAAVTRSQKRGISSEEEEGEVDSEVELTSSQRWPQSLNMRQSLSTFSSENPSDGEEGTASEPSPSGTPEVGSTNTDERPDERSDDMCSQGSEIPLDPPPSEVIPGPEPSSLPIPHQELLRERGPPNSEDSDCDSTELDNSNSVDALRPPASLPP
How it was run: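 HEK293 cells were transfected with Flag-tagged DLK, with kinase-dead DLK K152A as comparator, 24 h before compound addition. Cells were then exposed to compound for 5 h. Phospho-MKK4, phospho-MKK7, phospho-JNK and phospho-c-Jun were probed.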

[2] = molecular target: Serine/threonine-protein kinase MARK2 (Homo sapiens) (UniProt Q7KZI7); test: Inhibition of MARK2 (unknown origin) at 1 uM by FRET method
How it was run: (§1)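 SelectScreen panel of 58 kinases, each tested at a single 1 µM compound concentration. Read-out was Z′-LYTE FRET of labeled peptide phosphorylation, run by the vendor's protocols, reported as percent inhibition.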

[3] = molecular target: Mitogen-activated protein kinase kinase kinase 11 (Homo sapiens, UniProt Q16584); test: Inhibition of MLK3 (unknown origin) at 1 uM by FRET method
How it was run: (§2)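 Single-point screen at 1 uM against a panel of 58 representative kinases. Readout was labeled-peptide phosphorylation by FRET (Z′-LYTE), using the vendor's protocols.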

[4] = molecular target: Serine/threonine-protein kinase mTOR (Homo sapiens) (UniProt P42345); test: Inhibition of mTOR (unknown origin) at 1 uM by FRET method; how it was run: as §2
[5] = molecular target: Serine/threonine-protein kinase Nek1 (Homo sapiens) (UniProt Q96PY6); test: Inhibition of NEK1 (unknown origin) at 1 uM by FRET method; how it was run: as §2
[6] = molecular target: Ribosomal protein S6 kinase beta-1 (Homo sapiens) (UniProt P23443); test: Inhibition of p70S6K (unknown origin) at 1 uM by FRET method; how it was run: as §2
[7] = molecular target: Phosphorylase b kinase gamma catalytic chain, liver/testis isoform (Homo sapiens) (UniProt P15735); test: Inhibition of PhKgamma2 (unknown origin) at 1 uM by FRET method; how it was run: as §2
[8] = molecular target: Protein kinase C beta type (Homo sapiens) (UniProt P05771); test: Inhibition of PKCbeta1 (unknown origin) at 1 uM by FRET method; how it was run: as §2
[9] = molecular target: Serine/threonine-protein kinase PLK1 (Homo sapiens) (UniProt P53350); test: Inhibition of PLK1 (unknown origin) at 1 uM by FRET method; how it was run: as §2
[10] = molecular target: Proto-oncogene tyrosine-protein kinase receptor Ret (Homo sapiens) (UniProt P07949); test: Inhibition of Ret (unknown origin) at 1 uM by FRET method; how it was run: as §2
[11] = molecular target: Angiopoietin-1 receptor (Homo sapiens) (UniProt Q02763); test: Inhibition of Tie2 (unknown origin) at 1 uM by FRET method; how it was run: as §2
[12] = molecular target: Serine/threonine-protein kinase Chk1 (Homo sapiens) (UniProt O14757); test: Inhibition of CHK1 (unknown origin) at 1 uM by FRET method; how it was run: as §1
[13] = molecular target: Casein kinase I isoform gamma-2 (Homo sapiens) (UniProt P78368); test: Inhibition of CK1gamma2 (unknown origin) at 1 uM by FRET method; how it was run: as §1
[14] = molecular target: Mitogen-activated protein kinase kinase kinase 8 (Homo sapiens) (UniProt P41279); test: Inhibition of Cot (unknown origin) at 1 uM by FRET method; how it was run: as §1
[15] = molecular target: Macrophage colony-stimulating factor 1 receptor (Homo sapiens, UniProt P07333); test: Inhibition of CSF1R (unknown origin) at 1 uM by FRET method; how it was run: as §1
[16] = molecular target: Ephrin type-A receptor 2 (Homo sapiens) (UniProt P29317); test: Inhibition of EphA2 (unknown origin) at 1 uM by FRET method; how it was run: as §1
[17] = molecular target: Mitogen-activated protein kinase 3 (Homo sapiens) (UniProt P27361); test: Inhibition of ERK1 (unknown origin) at 1 uM by FRET method; how it was run: as §1
[18] = molecular target: Mitogen-activated protein kinase 8 (Homo sapiens, UniProt P45983); test: Inhibition of JNK1alpha1(unknown origin) at 1 uM by FRET method; how it was run: as §1
[19] = molecular target: Receptor-type tyrosine-protein kinase FLT3 (Homo sapiens, UniProt P36888); test: Inhibition of Flt3 (unknown origin) by FRET method
[20] = molecular target: T2, BDNF/NT-3 growth factors receptor (Homo sapiens, UniProt Q16620); test: Inhibition of TrkB (unknown origin) by FRET method
How it was run: (§3)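 Biochemical IC50 determination from a 10-point dose-response in an enzymatic Z′-LYTE assay. Labeled-peptide phosphorylation was read by FRET under the vendor's protocols.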
Target sequence in this assay (Q16620 whole entry): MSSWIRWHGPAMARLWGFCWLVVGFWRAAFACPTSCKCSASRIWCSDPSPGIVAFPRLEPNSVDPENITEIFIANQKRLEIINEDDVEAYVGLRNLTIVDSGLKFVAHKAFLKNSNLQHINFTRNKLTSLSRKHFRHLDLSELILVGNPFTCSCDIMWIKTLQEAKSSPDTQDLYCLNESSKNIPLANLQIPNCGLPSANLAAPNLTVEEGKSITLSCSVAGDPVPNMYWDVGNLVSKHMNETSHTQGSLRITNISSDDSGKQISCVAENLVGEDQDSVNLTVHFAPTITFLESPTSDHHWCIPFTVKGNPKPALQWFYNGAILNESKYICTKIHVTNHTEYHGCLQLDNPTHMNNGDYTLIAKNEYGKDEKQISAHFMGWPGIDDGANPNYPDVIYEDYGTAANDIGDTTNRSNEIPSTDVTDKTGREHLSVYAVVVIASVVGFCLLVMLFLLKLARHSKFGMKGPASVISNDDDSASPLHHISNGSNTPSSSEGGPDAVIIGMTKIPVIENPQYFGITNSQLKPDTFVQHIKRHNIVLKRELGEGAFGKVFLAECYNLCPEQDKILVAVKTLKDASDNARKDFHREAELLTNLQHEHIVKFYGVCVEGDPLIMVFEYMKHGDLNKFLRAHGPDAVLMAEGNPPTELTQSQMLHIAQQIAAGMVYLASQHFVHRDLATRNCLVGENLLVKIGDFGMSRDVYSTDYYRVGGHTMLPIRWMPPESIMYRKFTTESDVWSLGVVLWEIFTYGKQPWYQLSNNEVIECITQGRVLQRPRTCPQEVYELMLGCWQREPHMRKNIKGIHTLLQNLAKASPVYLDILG

[21] = molecular target: Mitogen-activated protein kinase kinase kinase 9 (Homo sapiens, UniProt P80192); test: Inhibition of MLK1 (unknown origin) by FRET method; how it was run: as §3
[22] = Neuroprotective activity in Wistar rat DRG neuronal cells by neurodegeration assay; format: functional, cell-based
[23] = Cmax in mouse at 50 mg/kg, po; format: ADME, organism-based; set-up: dose 50 mg/kg, route oral; details: in vivo
How it was run: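 C57/Bl6 mice were given a single 50 mg/kg oral dose as an MCT suspension. Plasma was sampled over 0–6 h for Cmax, Tmax and AUC0–6h.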

[24] = molecular target: T2, BDNF/NT-3 growth factors receptor; details: 1 uM

Sequence of Mitogen-activated protein kinase kinase kinase 9 (P80192 whole entry): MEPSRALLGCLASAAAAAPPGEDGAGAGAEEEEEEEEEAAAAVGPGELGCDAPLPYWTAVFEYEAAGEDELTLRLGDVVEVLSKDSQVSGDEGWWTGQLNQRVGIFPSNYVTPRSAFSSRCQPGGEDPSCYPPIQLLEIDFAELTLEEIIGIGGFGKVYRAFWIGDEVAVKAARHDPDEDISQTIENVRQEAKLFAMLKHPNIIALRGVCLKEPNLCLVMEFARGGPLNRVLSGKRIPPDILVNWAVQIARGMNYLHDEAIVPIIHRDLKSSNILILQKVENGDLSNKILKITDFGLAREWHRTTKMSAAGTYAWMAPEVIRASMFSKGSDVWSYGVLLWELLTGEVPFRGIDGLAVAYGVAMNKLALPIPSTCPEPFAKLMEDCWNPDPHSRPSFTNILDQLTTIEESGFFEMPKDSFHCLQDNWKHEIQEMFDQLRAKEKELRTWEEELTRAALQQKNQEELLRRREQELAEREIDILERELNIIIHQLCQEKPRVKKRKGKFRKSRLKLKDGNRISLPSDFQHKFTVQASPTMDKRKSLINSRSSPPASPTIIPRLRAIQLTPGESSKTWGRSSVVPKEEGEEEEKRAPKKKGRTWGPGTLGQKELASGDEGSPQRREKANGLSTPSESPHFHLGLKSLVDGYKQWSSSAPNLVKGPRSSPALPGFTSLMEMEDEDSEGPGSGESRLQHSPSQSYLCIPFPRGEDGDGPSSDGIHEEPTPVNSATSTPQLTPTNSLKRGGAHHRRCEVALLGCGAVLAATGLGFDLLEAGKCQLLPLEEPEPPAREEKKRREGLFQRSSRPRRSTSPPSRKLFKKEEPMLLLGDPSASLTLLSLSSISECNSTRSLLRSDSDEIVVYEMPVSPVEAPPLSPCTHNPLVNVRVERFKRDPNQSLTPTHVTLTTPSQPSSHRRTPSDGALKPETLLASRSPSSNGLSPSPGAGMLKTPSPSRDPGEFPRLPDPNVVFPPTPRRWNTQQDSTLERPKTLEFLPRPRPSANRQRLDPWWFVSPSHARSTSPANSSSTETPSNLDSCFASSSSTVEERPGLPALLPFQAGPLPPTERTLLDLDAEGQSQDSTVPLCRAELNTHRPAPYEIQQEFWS
Sequence of Casein kinase I isoform gamma-2 (Homo sapiens) (P78368 whole entry, looked up, canonical isoform): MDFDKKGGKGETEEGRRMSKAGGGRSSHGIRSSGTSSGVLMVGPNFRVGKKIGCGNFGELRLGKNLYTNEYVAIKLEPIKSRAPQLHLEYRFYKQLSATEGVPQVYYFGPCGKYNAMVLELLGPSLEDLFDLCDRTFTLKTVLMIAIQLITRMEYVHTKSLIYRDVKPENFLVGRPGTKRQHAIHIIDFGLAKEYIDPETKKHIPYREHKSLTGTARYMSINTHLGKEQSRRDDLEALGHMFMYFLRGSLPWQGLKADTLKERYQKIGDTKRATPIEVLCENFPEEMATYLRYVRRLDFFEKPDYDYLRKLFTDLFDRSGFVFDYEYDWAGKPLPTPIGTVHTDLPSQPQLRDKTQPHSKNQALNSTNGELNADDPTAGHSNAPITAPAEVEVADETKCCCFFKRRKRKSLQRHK
Sequence of Mitogen-activated protein kinase 8 (P45983 whole entry): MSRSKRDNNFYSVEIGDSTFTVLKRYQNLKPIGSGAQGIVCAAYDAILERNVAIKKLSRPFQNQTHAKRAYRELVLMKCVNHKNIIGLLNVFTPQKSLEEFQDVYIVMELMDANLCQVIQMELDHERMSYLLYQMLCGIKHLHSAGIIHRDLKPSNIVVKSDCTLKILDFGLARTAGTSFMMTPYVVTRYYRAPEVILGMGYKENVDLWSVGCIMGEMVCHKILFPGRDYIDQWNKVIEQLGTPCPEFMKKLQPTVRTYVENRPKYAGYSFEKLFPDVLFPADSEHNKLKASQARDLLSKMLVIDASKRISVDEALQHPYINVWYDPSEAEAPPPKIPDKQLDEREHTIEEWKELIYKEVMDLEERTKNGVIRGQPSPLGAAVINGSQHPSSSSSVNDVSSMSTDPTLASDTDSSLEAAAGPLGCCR
Sequence of Mitogen-activated protein kinase kinase kinase 11 (Q16584 whole entry, looked up): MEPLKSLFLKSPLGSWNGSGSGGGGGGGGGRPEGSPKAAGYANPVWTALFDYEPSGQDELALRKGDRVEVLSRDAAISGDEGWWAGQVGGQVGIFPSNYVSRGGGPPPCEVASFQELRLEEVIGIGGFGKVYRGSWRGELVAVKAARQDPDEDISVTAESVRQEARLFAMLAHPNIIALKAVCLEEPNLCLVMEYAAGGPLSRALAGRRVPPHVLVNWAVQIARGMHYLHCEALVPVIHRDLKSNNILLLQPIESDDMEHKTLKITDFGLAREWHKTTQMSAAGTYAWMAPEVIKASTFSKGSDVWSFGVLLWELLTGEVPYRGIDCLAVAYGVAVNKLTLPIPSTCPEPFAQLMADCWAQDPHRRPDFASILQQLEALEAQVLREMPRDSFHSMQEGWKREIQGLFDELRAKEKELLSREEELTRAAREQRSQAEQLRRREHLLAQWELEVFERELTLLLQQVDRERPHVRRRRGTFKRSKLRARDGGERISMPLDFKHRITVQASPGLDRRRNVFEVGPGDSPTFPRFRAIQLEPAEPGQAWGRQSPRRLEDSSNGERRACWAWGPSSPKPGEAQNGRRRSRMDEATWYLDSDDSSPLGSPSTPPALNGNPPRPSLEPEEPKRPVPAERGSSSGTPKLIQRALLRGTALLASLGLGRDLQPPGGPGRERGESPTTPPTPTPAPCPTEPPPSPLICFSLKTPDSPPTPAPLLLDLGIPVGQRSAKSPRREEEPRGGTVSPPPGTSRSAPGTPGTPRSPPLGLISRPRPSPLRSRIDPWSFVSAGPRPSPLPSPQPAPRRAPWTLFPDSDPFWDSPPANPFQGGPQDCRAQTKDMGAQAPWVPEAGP
Sequence of Mitogen-activated protein kinase 3 (Homo sapiens) (P27361 whole entry): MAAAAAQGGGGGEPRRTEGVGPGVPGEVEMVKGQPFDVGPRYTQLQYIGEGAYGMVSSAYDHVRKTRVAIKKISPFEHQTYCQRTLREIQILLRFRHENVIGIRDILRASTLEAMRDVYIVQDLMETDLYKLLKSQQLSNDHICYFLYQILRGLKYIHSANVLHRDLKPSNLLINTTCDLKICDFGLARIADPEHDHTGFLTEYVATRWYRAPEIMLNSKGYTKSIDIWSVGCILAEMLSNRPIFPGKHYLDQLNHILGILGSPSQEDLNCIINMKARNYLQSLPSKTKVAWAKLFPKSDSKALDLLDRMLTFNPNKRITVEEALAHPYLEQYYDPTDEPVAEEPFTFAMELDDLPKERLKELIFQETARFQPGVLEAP
Sequence of Ribosomal protein S6 kinase beta-1 (Homo sapiens) (P23443 whole entry, looked up, canonical isoform): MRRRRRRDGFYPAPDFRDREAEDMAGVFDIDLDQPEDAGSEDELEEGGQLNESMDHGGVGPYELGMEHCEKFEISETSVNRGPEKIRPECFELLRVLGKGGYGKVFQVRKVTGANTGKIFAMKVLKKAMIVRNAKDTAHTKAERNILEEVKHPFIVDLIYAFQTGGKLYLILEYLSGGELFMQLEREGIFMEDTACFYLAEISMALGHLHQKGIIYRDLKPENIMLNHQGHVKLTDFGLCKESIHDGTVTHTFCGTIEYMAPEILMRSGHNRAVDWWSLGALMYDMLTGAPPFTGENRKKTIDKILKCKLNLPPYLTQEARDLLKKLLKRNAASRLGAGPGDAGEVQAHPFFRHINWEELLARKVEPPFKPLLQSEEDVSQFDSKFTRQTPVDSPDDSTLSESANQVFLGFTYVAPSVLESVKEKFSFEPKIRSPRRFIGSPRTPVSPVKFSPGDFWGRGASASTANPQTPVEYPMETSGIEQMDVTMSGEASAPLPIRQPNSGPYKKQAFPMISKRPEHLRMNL
Sequence of Phosphorylase b kinase gamma catalytic chain, liver/testis isoform (Homo sapiens) (P15735 whole entry, canonical isoform): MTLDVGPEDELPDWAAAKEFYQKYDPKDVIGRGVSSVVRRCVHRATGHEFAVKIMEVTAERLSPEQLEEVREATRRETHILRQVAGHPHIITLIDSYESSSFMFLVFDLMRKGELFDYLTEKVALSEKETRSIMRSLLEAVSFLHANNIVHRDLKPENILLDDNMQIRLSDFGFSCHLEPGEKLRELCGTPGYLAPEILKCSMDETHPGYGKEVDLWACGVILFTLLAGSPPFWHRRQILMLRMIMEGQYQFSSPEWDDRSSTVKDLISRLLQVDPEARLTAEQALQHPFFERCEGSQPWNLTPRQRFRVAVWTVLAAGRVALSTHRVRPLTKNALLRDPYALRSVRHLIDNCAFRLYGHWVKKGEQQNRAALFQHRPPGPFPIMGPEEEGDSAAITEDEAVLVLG

N#Cc1ccnc(Nc2cc(C3CCN(C4COC4)CC3)n(C3CCCC3)n2)c1
inhibition [1]: Active
inhibition [2]: 3%
inhibition [3]: 1.4%
inhibition [4]: 9.2%
inhibition [5]: 3.1%
inhibition [6]: 0.8%
inhibition [7]: -1.9%
inhibition [8]: 15.9%
inhibition [9]: 7.3%
inhibition [10]: 29.6%
inhibition [11]: 1.8%
inhibition [12]: -2.3%
inhibition [13]: 1.8%
inhibition [14]: 15.6%
inhibition [15]: 51.8%
inhibition [16]: 23%
inhibition [17]: 0.6%
inhibition [18]: 4.5%
IC50 [19]: 322 nM
IC50 [20]: 1190 nM
IC50 [21]: > 10000 nM
EC50 [22]: 2150 nM
Cmax [23]: 5.9 µM
inhibition [24]: 50.5%

From ChEMBL document CHEMBL3627690, “Scaffold-Hopping and Structure-Based Discovery of Potent, Selective, And Brain Penetrant N-(1H-Pyrazol-3-yl)pyridin-2-amine Inhibitors of Dual Leucine Zipper Kinase (DLK, MAP3K12)” (J Med Chem, 2015)
